Measured values reported in ChEMBL document CHEMBL2163229, “Identifying novel adenosine receptor ligands by simultaneous proteochemometric modeling of rat and human bioactivity data” (J Med Chem, 2012).

Assays:
[1] = target: T1, Adenosine receptor A2a (Homo sapiens, UniProt P29274); assay: Displacement of [3H]ZM241385 from human adenosine A2A receptor expressed in HEK 293 cells after 2 hrs by scintillation counting; type: cell-based, HEK293
[2] = target: T2, Adenosine receptor A3 (Homo sapiens) (UniProt P0DMS8); assay: Displacement of [3H]PSB11 from human adenosine A3 receptor expressed in HEK 293 cells at 10 uM after 1 hr by scintillation counting; type: cell-based; conditions: HEK293
T2 sequence (whole entry): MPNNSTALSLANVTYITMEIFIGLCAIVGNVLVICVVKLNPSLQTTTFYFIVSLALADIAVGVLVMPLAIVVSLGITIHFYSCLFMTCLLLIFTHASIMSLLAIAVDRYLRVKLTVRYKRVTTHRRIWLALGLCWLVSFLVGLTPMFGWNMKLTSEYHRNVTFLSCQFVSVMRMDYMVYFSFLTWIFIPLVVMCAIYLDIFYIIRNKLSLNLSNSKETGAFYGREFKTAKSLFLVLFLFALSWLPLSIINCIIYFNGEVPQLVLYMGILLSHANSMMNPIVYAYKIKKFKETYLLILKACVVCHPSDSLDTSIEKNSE

[3] = target: T3, Adenosine receptor A2b (Homo sapiens) (UniProt P29275); assay: Displacement of [3H][…] from human adenosine A2B receptor expressed in CHO cells at 10 uM after 2 hrs by scintillation counting; type: cell-based
T3 sequence (whole entry): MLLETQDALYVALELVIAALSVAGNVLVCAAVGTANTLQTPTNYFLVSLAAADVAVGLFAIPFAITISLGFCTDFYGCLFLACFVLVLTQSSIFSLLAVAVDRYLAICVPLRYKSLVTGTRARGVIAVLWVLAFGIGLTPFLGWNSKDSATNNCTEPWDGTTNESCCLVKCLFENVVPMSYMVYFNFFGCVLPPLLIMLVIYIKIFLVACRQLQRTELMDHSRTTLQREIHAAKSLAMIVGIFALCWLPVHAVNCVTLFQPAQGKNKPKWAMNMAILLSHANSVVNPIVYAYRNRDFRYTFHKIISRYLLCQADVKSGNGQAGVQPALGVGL
Procedure, shortened: (§1)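 Stably transfected CHO membranes (15 μg protein) with 1.0 nM [3H]PSB603 final in 50 mM Tris·HCl pH 7.4, 1 U/mL ADA, 0.1% CHAPS, 2 h at 25 °C. Nonspecific binding with 100 μM NECA. GF/C filtration; washes in ice-cold Tris·HCl pH 7.4 plus 0.1% BSA. Ki by nonlinear regression using radioligand Ki of 0.41 nM.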

[4] = target: T4, Adenosine receptor A1 (Homo sapiens) (UniProt P30542); assay: Displacement of [3H]DPCPX from human adenosine A1 receptor expressed in CHO cells at 10 uM after 1 hr by scintillation counting; type: cell-based
T4 sequence (whole entry): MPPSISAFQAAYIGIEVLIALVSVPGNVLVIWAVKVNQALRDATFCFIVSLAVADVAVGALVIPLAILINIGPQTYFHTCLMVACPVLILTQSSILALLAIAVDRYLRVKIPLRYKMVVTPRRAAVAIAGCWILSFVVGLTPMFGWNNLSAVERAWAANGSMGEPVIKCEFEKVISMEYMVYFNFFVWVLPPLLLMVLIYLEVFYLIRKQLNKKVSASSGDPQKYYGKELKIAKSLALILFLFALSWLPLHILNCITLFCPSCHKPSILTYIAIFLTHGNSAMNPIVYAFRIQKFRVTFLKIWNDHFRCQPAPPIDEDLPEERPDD

[5] = target: T5, Adenosine receptor A1 (Homo sapiens, UniProt P30542); assay: Displacement of [3H]DPCPX from human adenosine A1 receptor expressed in CHO cells after 1 hr by scintillation counting; type: cell-based
T5 sequence (P30542 whole entry): T4 sequence (whole entry)

[6] = target: T6, Adenosine receptor A2b (Homo sapiens, UniProt P29275); assay: Displacement of [3H][…] from human adenosine A2B receptor expressed in CHO cells after 2 hrs by scintillation counting; type: cell-based; procedure, shortened: as §1
T6 sequence (P29275 whole entry): T3 sequence (whole entry)

[7] = target: T7, Adenosine receptor A3 (Homo sapiens, UniProt P0DMS8); assay: Displacement of [3H]PSB11 from human adenosine A3 receptor expressed in HEK 293 cells after 1 hr by scintillation counting; type: cell-based, HEK293
T7 sequence (P0DMS8 whole entry): T2 sequence (whole entry)

[8] = target: T1, Adenosine receptor A2a; assay: Displacement of [3H]ZM241385 from human adenosine A2A receptor expressed in HEK 293 cells at 10 uM after 2 hrs by scintillation counting; type: cell-based; conditions: HEK293

T1 sequence (P29274 whole entry): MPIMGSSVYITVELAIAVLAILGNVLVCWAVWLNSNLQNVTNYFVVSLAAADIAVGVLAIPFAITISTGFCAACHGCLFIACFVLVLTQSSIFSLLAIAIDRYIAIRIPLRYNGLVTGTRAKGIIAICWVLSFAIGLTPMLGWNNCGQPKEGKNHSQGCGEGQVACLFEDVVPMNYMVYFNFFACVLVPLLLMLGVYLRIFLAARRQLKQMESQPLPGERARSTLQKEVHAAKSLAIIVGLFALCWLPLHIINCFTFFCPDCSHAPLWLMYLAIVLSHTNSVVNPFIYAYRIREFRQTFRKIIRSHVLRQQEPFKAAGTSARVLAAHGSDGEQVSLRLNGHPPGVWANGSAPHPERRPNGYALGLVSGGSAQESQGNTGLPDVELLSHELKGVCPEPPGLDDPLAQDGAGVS

Row | Ki [1] | inhibition [2] | inhibition [3] | inhibition [4] | Ki [5] | Ki [6] | Ki [7] | inhibition [8] | Compound
1 | 5100 nM | 3% | -8% | 44% |  |  |  |  | O=C(Cc1ccccc1)Nc1nn2c(-c3ccco3)nnc2s1
2 | 300 nM | 13% |  |  | 900 nM |  |  |  | N#Cc1cnc(N)nc1-c1ccccc1
3 | 31000 nM | 21% | 32% |  | 510 nM |  |  |  | COc1nc(N)c(C#N)c(-c2ccc3c(c2)OCO3)c1C#N
4 | 1600 nM | 33% | -5% | 35% |  |  |  |  | COCc1cc(C)nc2sc(-c3nc(N)nc(N(C)C)n3)c(N)c12
5 | 43 nM |  |  |  | 7.2 nM | 220 nM | 440 nM |  | Nc1nc(-c2ccccc2)nc(-c2ccccc2O)n1
6 |  | -3% | 14% |  | 3200 nM |  |  | 42% | C=CCn1c(=O)[nH]c2nc3cc(NC(C)=O)ccc3nc2c1=O
